Measurements from ChEMBL document CHEMBL1132624, “Guanidine derivatives as combined thromboxane A2 receptor antagonists and synthase inhibitors” (J Med Chem, 1999).

Tests used:
Homo sapiens = organism: Homo sapiens; test: In vitro activity expressed as EC50 for inhibition of collagen induced platelet aggregation.; assay type: functional
Thromboxane-A synthase = target: T1, Thromboxane-A synthase (Homo sapiens, UniProt P24557); test: In vitro activity on thromboxane A2 synthase inhibition in gel filtered human platelets.
T1 sequence (P24557 whole entry): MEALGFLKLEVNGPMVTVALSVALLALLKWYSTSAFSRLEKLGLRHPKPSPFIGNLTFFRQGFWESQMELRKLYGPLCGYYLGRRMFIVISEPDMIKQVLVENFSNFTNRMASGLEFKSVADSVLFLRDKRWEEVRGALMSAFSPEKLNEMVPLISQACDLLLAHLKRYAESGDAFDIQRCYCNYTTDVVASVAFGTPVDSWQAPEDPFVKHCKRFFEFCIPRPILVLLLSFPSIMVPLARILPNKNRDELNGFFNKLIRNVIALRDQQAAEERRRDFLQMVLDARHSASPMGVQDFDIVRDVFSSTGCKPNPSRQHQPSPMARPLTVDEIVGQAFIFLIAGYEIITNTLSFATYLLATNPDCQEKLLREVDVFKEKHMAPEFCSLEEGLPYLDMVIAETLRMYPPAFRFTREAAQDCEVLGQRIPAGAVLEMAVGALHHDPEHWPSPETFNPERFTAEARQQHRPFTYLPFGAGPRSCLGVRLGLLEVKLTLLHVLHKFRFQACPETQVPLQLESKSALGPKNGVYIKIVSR

Thromboxane A2 receptor = target: T2, Thromboxane A2 receptor (Homo sapiens, UniProt P21731); test: In vitro activity on thromboxane A2 receptor antagonism in gel filtered human platelets.; assay type: functional
T2 sequence (P21731 whole entry): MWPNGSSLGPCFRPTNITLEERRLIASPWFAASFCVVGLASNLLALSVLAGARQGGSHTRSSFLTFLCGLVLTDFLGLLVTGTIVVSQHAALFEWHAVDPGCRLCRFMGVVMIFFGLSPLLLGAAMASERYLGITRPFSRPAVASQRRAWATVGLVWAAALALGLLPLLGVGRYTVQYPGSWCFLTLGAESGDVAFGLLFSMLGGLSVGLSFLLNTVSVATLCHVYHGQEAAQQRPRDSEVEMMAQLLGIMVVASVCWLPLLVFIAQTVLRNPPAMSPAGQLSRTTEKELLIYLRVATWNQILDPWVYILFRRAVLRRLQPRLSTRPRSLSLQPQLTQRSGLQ
Summary of the method: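 Human gel-filtered platelets; competitive displacement of the high-affinity radioligand ³H-SQ 29,548 from the PGH2/TXA2 receptor; IC50 from displacement. Run at least in duplicate.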

| SMILES | EC50 (Homo sapiens) [nM] | IC50 (Thromboxane-A synthase) [nM] | IC50 (Thromboxane A2 receptor) [nM] |
| --- | --- | --- | --- |
| N#CN/C(=N/C1CCCCC1)Nc1ccc(/C(=C\CCCC(=O)O)c2cccnc2)cc1 | 31000 |  |  |
| CC(C)(C)/N=C(\NC#N)Nc1cccc(/C(=C\CCC(=O)O)c2cccnc2)c1 | 13000 | 400 | 81 |
| N#CN/C(=N/C1CC1)Nc1ccc(/C(=C\CCCC(=O)O)c2cccnc2)cc1 | 42000 | 3900 | 21000 |
| CC(C)(C)Nc1c(Nc2cccc(/C(=C\CCCC(=O)O)c3cccnc3)c2)c(=O)c1=O | 59000 | 230 | 830 |
| CC(C)C/N=C(\Nc1cccc(/C(=C\CCCC(=O)O)c2cccnc2)c1)Nc1nn[nH]n1 | 22000 | 930 | 300 |
| N/C(=N/C1CCCC1)Nc1cccc(/C(=C\CCCC(=O)O)c2cccnc2)c1 | 21000 | 3900 | 1700 |
| CC(C)(C)NC(=O)Nc1cccc(/C(=C\CCCC(=O)O)c2cccnc2)c1 | 9000 | 40 | 1300 |
| O=C(O)CCC/C=C(/c1cccnc1)c1cccc(N/C(=C/[N+](=O)[O-])NC2CCCCC2)c1 | 15000 | 310 | 440 |
| N#CN/C(=N/Cc1cccnc1)Nc1cccc(/C(=C\CCCC(=O)O)c2cccnc2)c1 | 6900 | 320 | 130 |
| CC(C)C/N=C(/NC(N)=O)Nc1cccc(/C(=C\CCCC(=O)O)c2cccnc2)c1 | 12000 | 200 | 610 |
| O=C(O)CCC/C=C(/c1cccnc1)c1cccc(N/C(=N\C2CCCC2)NC(=O)c2ccccc2)c1 | 16000 | 4 | 110 |
| CC(C)(C)/N=C(\NC#N)Nc1cccc(/C(=N/OCCCCC(=O)O)c2cccnc2)c1 | 17000 | 230 | 510 |
| CC(C)(C)/N=C(\NC#N)Nc1cccc(/C(=C/CCCC(=O)O)c2cccnc2)c1 | 48000 |  | 2600 |

Results, then the compound that gave them:

| EC50 (Homo sapiens) [nM] | IC50 (Thromboxane-A synthase) [nM] | IC50 (Thromboxane A2 receptor) [nM] | SMILES |
| --- | --- | --- | --- |
| 500 | 3 | 83 | N#CN/C(=N/C12CC3CC(CC(C3)C1)C2)Nc1cccc(/C(=C\CCCC(=O)O)c2cccnc2)c1 |
| 460 | 250 | 16 | C/N=C(/NC#N)Nc1cccc(/C(=C\CCCC(=O)O)c2cccnc2)c1 |
| 1000 | 26 | 120 | CN(C)/C(=N/c1cccc(/C(=C\CCCC(=O)O)c2cccnc2)c1)NC#N |
| 6800 | 2900 | 1000 | CN(C)CC/N=C(/NC#N)Nc1cccc(/C(=C\CCCC(=O)O)c2cccnc2)c1 |
| 1600 | 11 | 32 | N#CN/C(=N/Cc1ccccc1)Nc1cccc(/C(=C\CCCC(=O)O)c2cccnc2)c1 |
| 350 | 25 |  | CC(C)C/N=C(/NC#N)Nc1cccc(/C(=C\CCCC(=O)O)c2cccnc2)c1 |
| 3300 | 3 |  | CC(C)(C)/N=C(\Nc1cccc(/C(=C\CCCC(=O)O)c2cccnc2)c1)NS(=O)(=O)c1ccccc1 |
| 690 |  |  | CC(C)CC/N=C(/NC#N)Nc1cccc(/C(=C\CCCC(=O)O)c2cccnc2)c1 |
| 5800 | 3 | 47 | N#CN/C(=N/C1CCCCC1)Nc1cccc(/C(=C\CCCC(=O)O)c2cccnc2)c1 |
| 6100 | 25 | 330 | CC(C)(C)/N=C(\Nc1cccc(/C(=C\CCCC(=O)O)c2cccnc2)c1)NS(C)(=O)=O |
| 1700 | 5 | 77 | CC(C)(C)/N=C(\NC#N)Nc1cccc(/C(=C\CCCCCC(=O)O)c2cccnc2)c1 |
| 500 |  |  | N#CN/C(=N/C1CCCC1)Nc1cccc(/C(=C\CCCC(=O)O)c2cccnc2)c1 |
| 120 |  | 3 | CC(C)(C)NC(Nc1cccc(/C(=C\CCCC(=O)O)c2cccnc2)c1)=C(C#N)C#N |
| 1000 | 430 | 35 | N#CN/C(N)=N\c1cccc(/C(=C\CCCC(=O)O)c2cccnc2)c1 |
| 310 |  |  | CC(C)(C)N/C(=N\C#N)Nc1cccc(/C(=C\CCCC(=O)O)c2cccnc2)c1 [TERBOGREL] |
| 5200 | 5 | 310 | CC(C)(C)/N=C(\NC#N)Nc1cccc(/C(=N\OCCCCC(=O)O)c2cccnc2)c1 |
| 2000 | 22 | 38 | CC(C)(C)/N=C(/S)Nc1cccc(/C(=C\CCCC(=O)O)c2cccnc2)c1 |
| 3700 | 6 | 330 | CC(C)(C)/N=C(\NC#N)Nc1cccc(/C(=C\CCCCC(=O)O)c2cccnc2)c1 |
